Only some compounds are listed: those with a hit (about 4.7% of all), similar ones and a draw of the others.
MrgX1 PAM: allosterically activates human MrgX1 receptor signaling; B-score at 10 µM; 0.63% of 310,000 active; Q96LB2; MrgX1-HEK293, Fluo-4 calcium flux, FDSS; stronger effect = higher value;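 active = plate-corrected calcium response at least 3 library SD above typical, normal starting fluorescence, not activating the receptor alone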;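 note: compound read alongside a low EC10 to EC30 dose of BAM8-22 agonist; peak minus trough fluorescence over baseline measured at the second addition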
Target sequence (Q96LB2 whole entry, looked up): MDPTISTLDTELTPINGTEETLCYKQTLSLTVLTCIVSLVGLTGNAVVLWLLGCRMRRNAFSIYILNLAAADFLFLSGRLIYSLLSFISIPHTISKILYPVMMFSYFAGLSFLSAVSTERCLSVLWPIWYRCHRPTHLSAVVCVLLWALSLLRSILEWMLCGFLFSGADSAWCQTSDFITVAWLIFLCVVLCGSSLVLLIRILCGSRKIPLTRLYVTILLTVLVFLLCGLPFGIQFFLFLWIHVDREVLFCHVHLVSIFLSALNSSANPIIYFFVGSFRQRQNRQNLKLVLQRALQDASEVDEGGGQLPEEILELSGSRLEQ
RGS4 act: RGS4 potentiation or activation; 0.92% of 310,000 active; HEK293 M3R/inducible RGS4, carbachol calcium flux Fluo4; stronger effect = lower value; B-score at 10 µM; AID 463111;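 active = B-score of the integrated calcium signal more than 4 SD below the library mean, with starting fluorescence not abnormally high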;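 note: negative B-score means reduced calcium response which marks RGS4 activation or potentiation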
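System: HEK293 FlpIn-TREx cells, stable M3R, doxycycline-inducible RGS4. Timing: overnight RGS4 induction, 30 min dye load 37 °C, 20 min compound RT. Also added: carbachol, ECmax concentration. Measured by: Fluo4 fluorescence kinetic imaging of calcium. Evaluation: integrated calcium ratio converted to B score.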
MrgX1 antagonist: blocks BAM8-22 activation of human MrgX1 receptor; Q96LB2; MRGX1-HEK293 calcium flux, Fluo-4, BAM8-22 antagonism; stronger effect = lower value; B-score at 10 µM; 1.3% of 310,000 active; AID 588676;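 active = calcium-response B-score plate-corrected more than 3 library SD below zero, starting fluorescence within 5 deviations, no agonist response on first addition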;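 note: peak minus trough fluorescence over baseline after final BAM8-22 challenge near maximal dose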
KCC2 mod: modulators of human KCC2 chloride dependent transport; Q9H2X9; 2.2% of 190,000 active; B-score of Tl+ flux slope (higher = more flux/activation; lower = inhibition) at 10 µM; KCC2 cells, thallium flux FluoZin-2 fluorescence;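 active = thallium flux slope and its plate-corrected score both differing from the plate sample mean at a set confidence after two filtering rounds, in either direction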;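 note: slope of fluorescence scaled to starting intensity during 10 to 20 s after thallium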
RGS4 inh: human RGS4 inhibition | P49798 | HEK293 M3R/RGS4 inducible, Fluo-4 calcium flux; stronger effect = higher value; triggered by carbachol at its EC20 | B-score at 10 µM | 0.45% of 310,000 active;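 active = B-score, a plate-corrected calcium signal, over three deviations above library mean, with baseline fluorescence within five deviations of library mean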;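 note: RGS4 expression induced by doxycycline in cells with stable M3 receptor; B-score is computed from the integrated fluorescence ratio over baseline after carbachol; higher B-score means a larger calcium signal and so more RGS4 inhibition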
Target sequence (P49798 whole entry, looked up): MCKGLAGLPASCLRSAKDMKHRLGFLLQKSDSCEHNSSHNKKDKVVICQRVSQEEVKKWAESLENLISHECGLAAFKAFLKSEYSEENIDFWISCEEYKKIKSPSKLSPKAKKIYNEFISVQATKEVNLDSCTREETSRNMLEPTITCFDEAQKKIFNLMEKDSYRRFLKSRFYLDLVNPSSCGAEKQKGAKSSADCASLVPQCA
MrgX1 ag: activates human MrgX1 receptor signaling | Q96LB2 | MrgX1-HEK293 cells, Fluo-4 calcium fluorescence, agonist mode; stronger effect = higher value | B-score at 10 µM | 0.44% of 310,000 active | AID 588627;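 active = calcium response B-score plate-corrected fluorescence ratio at least 3 library SD, with starting fluorescence B-score inside 5 SD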
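Assay system: MrgX1-expressing HEK293 cells / Amount: fifteen thousand cells per well / Doses: test compound in the initial addition of three / Timing: cells plated overnight, dye loaded 0.5 h 37 °C, 0.5 h room temperature / Technique: kinetic calcium dye fluorescence, Fluo-4 NW / Control set: positive and negative controls per plate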
RGS4 activ val: RGS4 activation, validation assay. HEK293 M3R/RGS4 inducible, carbachol calcium flux Fluo4. 89% of 1,100 active. inhibition, % at 10 µM. shares compounds with RGS4 act;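 active = inhibition above 3 SD of the buffer control wells, cut at about 41% in these data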;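 note: signal is the integrated peak-minus-minimum Fluo4 fluorescence over baseline ratio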
RGS4 act ctr: activity in cells without induced RGS4 expression; shares compounds with RGS4 act; HEK293 M3R non-induced RGS4, Fluo4 calcium flux; after carbachol challenge at its EC90; inhibition, % at 10 µM; 82% of 1,100 active; AID 602283;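 active = inhibition exceeding 3 SD of buffer-only control wells, cut at about 26% in these data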;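 note: percent drop in integrated peak-minus-baseline over baseline Fluo4 ratio after carbachol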
The depositor's hits bear a star; i = inactive; · = no result given.

SMILES | MrgX1 PAM | RGS4 act | MrgX1 antagonist | KCC2 mod | RGS4 inh | MrgX1 ag | RGS4 activ val | RGS4 act ctr
COc1ccc(Cl)cc1NC(=O)C1(c2cccs2)CCOCC1 | i | i | i | 0.24 | i | i | · | ·
Cc1ccccc1OCC(=O)NNC(=O)C1CCN(c2ncnc3sc(C)c(C)c23)CC1 | i | i | i | · | i | i | · | ·
CCn1c2ccccc2c2cc(/C=N/n3c(-c4cc(C)[nH]n4)n[nH]c3=S)ccc21 | i | -7.8* | i | -0.8 | i | i | 70* | 42*
O=C(NC1CCCCC1)N1CCSC1=Nc1ccccc1 | i | -8.2* | i | -0.55 | i | i | 80* | 43*
Cc1ccc(C(=O)NCCCNC(=O)c2ccco2)cc1C | i | i | i | · | i | i | · | ·
O=C(NCCc1ccccc1)C(c1cccs1)N(C(=O)CCl)c1ccc(Cl)cc1 (configuration not stated) | i | -8.1* | i | -0.7 | i | i | 50* | 0
Cn1ccnc1C1CCCCN1Cc1nc(-c2ccc3c(c2)OCO3)no1 (configuration not stated) | i | -7.8* | i | -0.46 | i | i | 86* | 62*
Cc1ccc(NC(=O)CSc2nc3c(c(=O)[nH]2)CCC3)c(C)c1 | i | i | i | · | i | i | · | ·
CC(=O)c1cccc(NC(=O)CSc2nc(=O)n(CCN3CCOCC3)c3c2CCCC3)c1 | i | i | i | · | i | i | · | ·
CC1=CC(C)(C)N(C(=O)CNC2CCCCC2)c2cc(C)ccc21 | i | -8.5* | i | 0.41 | i | i | 94* | 97*
CCOc1ccccc1Nc1nnc(SCC(=O)Nc2nc(-c3ccc(OC)cc3)cs2)s1 | i | i | i | -1.3 | i | i | · | ·
CCCCn1c(N)c(N(CCOC)C(=O)c2cc3c(s2)CCC3)c(=O)[nH]c1=O | i | i | i | · | i | i | · | ·
Cc1ccc(C)c(N2CCN(C(=O)c3ccc(CS(=O)(=O)c4ccccc4C)o3)CC2)c1 | i | -8.8* | i | 0.0021 | i | i | 88* | 66*
Cc1ccc(N2CCN(C(=O)c3cc(COc4c(C)cccc4C)on3)CC2)c(C)c1 | i | -7.7* | i | · | i | i | 70* | 32*
CN(CC(=O)Nc1ccccc1C(F)(F)F)C(=O)C1=COCCO1 | i | i | i | · | i | i | · | ·
CC1CCCCN1CCCNC(=O)C1CCN(c2nc3ccccc3o2)CC1 (configuration not stated) | i | i | i | 1.4 | i | i | · | ·
CCC(C)c1ccccc1N1CC(C(=O)Nc2ccc(S(=O)(=O)N3CCOCC3)cc2)CC1=O (configuration not stated) | i | i | i | · | i | i | · | ·
COc1ccc(CN(C)C(=O)c2cc(-c3ccc(OC)c(OC)c3)nc3ccccc23)c(OC)c1 | i | -9* | i | · | i | i | 69* | 84*
CCOc1cccc(C(=O)NC(=S)Nc2ccc(N3CCN(CC)CC3)cc2)c1 | i | -11* | i | 2.4 | i | i | 92* | 87*
COc1ccc(CCN(/C=C2\Sc3ccccc3C2=O)C(C)=O)cc1OC | i | i | i | -0.99 | i | i | · | ·
CCCCC(=O)N1CCN(c2nc3ccc(OCC)cc3s2)CC1 | i | i | i | · | i | i | · | ·
Cc1ccc(S(=O)(=O)n2c(CN3CCCC(C)C3)nc3ccccc32)cc1 (configuration not stated) | i | -10* | i | 0.081 | i | i | 60* | 84*
Cc1nc(Nc2ccccc2)sc1C(=O)c1ccc(F)cc1 | i | i | i | · | i | i | · | ·
O=C1CC(N2CCN(C/C=C/c3ccccc3)CC2)C(=O)N1Cc1cccs1 (configuration not stated) | i | -7.9* | i | · | i | i | 94* | 26*
c1ccc(C(c2ccccc2)c2noc(CN3CCN(CC4CC4)CC3)n2)cc1 | i | -8* | i | 0.4 | i | i | 93* | 78*
SMILES | MrgX1 PAM | RGS4 act | MrgX1 antagonist | KCC2 mod | RGS4 inh | MrgX1 ag | RGS4 activ val | RGS4 act ctr
COc1ccc(OC)c(-c2csc(NC(=O)c3ccc(F)cc3)n2)c1 | i | -8.3* | i | · | i | i | 82* | 52*
CC(C)CCn1c(O)c(N=NC(=O)Cn2ccc(C(F)(F)F)n2)c2ccccc21 | i | -15* | i | 1.1 | i | i | 44* | 84*
O=C(Nc1ccc(Nc2ccccc2)cc1)c1ccccc1F | i | i | i | · | i | i | · | ·
COc1cc(O)c(CC=C(C)C)c(O)c1C(=O)CCc1ccc(O)cc1 | i | -9.3* | i | 0.49 | i | i | 91* | 76*
Cc1cc(C)n(CC(C)(O)c2ccccc2)n1 (configuration not stated) | i | i | i | · | i | i | · | ·
N#CCCN(C(=O)c1cc2c(s1)-c1ccccc1S(=O)(=O)C2)c1ccccc1 | i | i | i | · | i | i | · | ·
COc1ccc2c(c1)C=C(CN1CCC(CO)(CCc3ccccc3)CC1)CO2 | i | -8* | i | -1.8 | i | i | 80* | 84*
CCOC(=O)C1CCN(S(=O)(=O)c2ccc3c(c2)CC(C)N3C(=O)C2CCC2)CC1 (configuration not stated) | i | -8.2* | i | · | i | i | 57* | 0
COc1ccccc1NC(=O)CN1C(=O)CC(C)S(=O)(=O)c2ccccc21 (configuration not stated) | i | i | i | · | i | i | · | ·
CC(OC(=O)c1ccc(NS(=O)(=O)c2ccc3[nH]c(=O)[nH]c3c2)cc1)C(N)=O (configuration not stated) | i | i | i | · | i | i | · | ·
C=CC[n+]1c(C)csc1Nc1ccc(C(=O)O)cc1 | i | i | i | 0.67 | i | i | · | ·
O=C(N/N=C\c1c(O)ccc2ccccc12)c1ccc(O)cc1 | i | i | i | · | i | i | · | ·
COc1ccc(NC(=O)C2CC3CCC2C3)c(OC)c1 (configuration not stated) | i | i | i | · | i | i | · | ·

High-throughput results: PubChem BioAssay, several laboratories
